Published values pooled from the literature.
Protocols differ between the studies behind these lines.
Target: Ribosomal protein S6 kinase beta-1 (RPS6KB1, Homo sapiens, UniProt P23443)

| SMILES | observed | mode | technique | tested at | quantity | value |
| --- | --- | --- | --- | --- | --- | --- |
| Cc1ccc(C(=O)NCc2ccsc2)cc1C#Cc1cn(C(C)C)c2ncnc(N)c12 | enzyme activity | inhibitor |  | 1 µM | activity vs control | 92% |
| Nc1ncnc2occ(-c3ccc(NC(=O)Nc4cc(C(F)(F)F)ccc4F)cc3)c12 | cell-free assay | inhibitor |  | 20 µM | remaining signal | 0.1% |
| O=C1Nc2ccc(Cl)cc2C1=Cc1cc(Cl)c(O)c(Cl)c1 | cell-free assay |  |  | 0.5 µM | remaining signal | 91% |
| CN([C@@H]1CCc2c(CC(=O)O)c3ccccc3n2C1)S(=O)(=O)c1ccc(F)cc1 | cell-free assay |  | competition with immobilised ligand | 1 µM | remaining binding | 100% |
| CN(c1ncccc1CNc1nc(Nc2ccc3c(c2)CC(=O)N3)ncc1C(F)(F)F)S(C)(=O)=O | enzyme activity | inhibitor |  | 1 µM | inhibition | 26.4% |
| O=C(NCCCC1CCCCC1)c1ccc(CNC(=O)c2cnn(-c3ccccc3)c2C(F)(F)F)cc1 | cell-free assay |  | competition with immobilised ligand | 0.1 µM | remaining binding | 96% |
| CNC(=O)c1cc(Oc2ccc(NC(=O)Nc3ccc(Cl)c(C(F)(F)F)c3)cc2)ccn1 | cell-free assay |  |  | 0.5 µM | remaining signal | 91.4% |
| CCN(CC)CCNC(=O)c1c(C)[nH]c(/C=C2\C(=O)Nc3ccc(F)cc32)c1C | enzyme activity | inhibitor |  | 10 µM | inhibition | 90% |
| COc1cc2ncnc(Nc3ccc(Oc4ccccc4)c(C)c3C)c2cc1OC | enzyme activity | inhibitor |  | 1 µM | inhibition | -3% |
| CC(C)c1ccc(NC(=O)c2cccs2)c(-c2nc3ccccc3[nH]c2=O)c1 | enzyme activity | inhibitor |  | 1 µM | activity vs control | 93% |
| C=CC(=O)Nc1cc(Nc2nccc(Nc3cc(Cl)c(F)cc3C(C)(C)O)n2)c(OC)cc1N1CC[C@@H](N(C)C)C1 | enzyme activity | inhibitor |  | 1 µM | inhibition | -3% |
| CC(=O)c1c(NS(C)(=O)=O)c2cc(-c3ccc(Cl)cc3)c(-c3ccc(Cl)cc3Cl)nc2n(C)c1=O | cell-free assay |  | competition with immobilised ligand | 1 µM | remaining binding | 95% |
| COc1ccc(COc2ccc(Cc3cnc(N)nc3N)cc2OC)cc1 | cell-free assay |  |  | 0.5 µM | remaining signal | 89.5% |
| COc1cc(-c2cn(C3CCc4c(F)cccc4N(CC(F)(F)F)C3=O)nn2)ccc1-n1cnc(C)c1 (stereo not shown) | cell-free assay |  | competition with immobilised ligand | 1 µM | remaining binding | 100% |
| Cn1cncc1C1=CN(c2ncnc3[nH]cnc23)CCS1 | enzyme activity | inhibitor | radiometric | 50 nM | inhibition | 14% |
| C[C@@H]1CN(c2cc(-c3nn(C)c4ccc(OC5(C)CC5)cc34)ncn2)C[C@H](C)O1 | cell-free assay |  | competition with immobilised ligand | 1 µM | remaining binding | 100% |
| CCCS(=O)(=O)Nc1ccc(F)c(C(=O)c2c[nH]c3ncc(-c4ccc(Cl)cc4)cc23)c1F | enzyme activity | inhibitor |  | 1 µM | inhibition | < 10% |
| CN(C)C1CCN(CC#Cc2nn(C3CCCC3)c3nc(NCc4ccccc4)ncc23)C1 (stereo not shown) | enzyme activity | inhibitor | FRET | 10 µM | inhibition | 10% |
| COc1cccc(CNC(=O)c2nc3scc(COCc4ccc(C(=O)O)cc4)c3c(=O)[nH]2)c1 | cell-free assay |  | competition with immobilised ligand | 1 µM | remaining binding | 96.1% |
